In ChEMBL document CHEMBL1649406, “Synthesis and anti-mycobacterial activities of triazoloquinolones” (Eur J Med Chem, 2011):
Converted amounts (≈) assume the structure as drawn.

Tests used:
[1] = system: Staphylococcus epidermidis; assay: Antibacterial activity against Staphylococcus epidermidis after 18 to 24 hrs by broth microdilution method; assay type: functional
In short: (§1)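 Broth microdilution per CLSI; compounds dissolved in DMSO at 10 mg/mL stock, serially diluted in Mueller Hinton Broth, mixed with equal volume of bacterial inoculum (final […]); incubated 37 °C for 18–24 h; MIC taken as lowest concentration preventing visible growth; duplicate determinations.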

Escherichia coli = assay: Antibacterial activity against Escherichia coli after 18 to 24 hrs by broth microdilution method; assay type: functional; in short: as §1
Enterococcus faecalis = assay: Antibacterial activity against Enterococcus faecalis after 18 to 24 hrs by broth microdilution method; assay type: functional; in short: as §1
Klebsiella pneumoniae = assay: Antibacterial activity against Klebsiella pneumoniae after 18 to 24 hrs by broth microdilution method; assay type: functional; in short: as §1
Enterobacter cloacae = assay: Antibacterial activity against Enterobacter cloacae after 18 to 24 hrs by broth microdilution method; assay type: functional; in short: as §1
Pseudomonas aeruginosa = assay: Antibacterial activity against Pseudomonas aeruginosa after 18 to 24 hrs by broth microdilution method; assay type: functional; in short: as §1
[2] = system: Mycobacterium tuberculosis; assay: Antimycobacterial activity against Mycobacterium tuberculosis H37Ra by twofold agar dilution method; assay type: functional
In short: (§2)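 Strains grown in Middlebrook 7H11 with OADC. Suspensions at McFarland 1 turbidity were diluted 1:10, 1:100 and 1:10,000 in Middlebrook 7H9. These were inoculated onto duplicate Middlebrook 7H11 plates containing serial concentrations of compound.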

Staphylococcus aureus = assay: Antibacterial activity against Staphylococcus aureus after 18 to 24 hrs by broth microdilution method; assay type: functional; in short: as §1
Acinetobacter baumannii = assay: Antibacterial activity against Acinetobacter baumannii after 18 to 24 hrs by broth microdilution method; assay type: functional; in short: as §1
[3] = system: Mycolicibacterium smegmatis; assay: Antimycobacterial activity against Mycobacterium smegmatis MC2 155 after 72 hrs by broth microdilution method; assay type: functional; details: str. MC2 155, 72 h
In short: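 Strains were pre-grown in Middlebrook 7H11 with OADC. The microdilution assay ran in sealed 96-well plates at 37 °C and was read after 72 h for M. smegmatis mc²155 and after 7 days for M. bovis BCG.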

Candida tropicalis = assay: Antifungal activity against Candida tropicalis after 48 hrs by NCCLS method; assay type: functional
In short: (§3)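 NCCLS yeast broth dilution; inocula from 48 h, 35 °C Sabouraud agar cultures diluted to 10⁶ CFU/mL; compounds from 10 mg/mL DMSO stock serially diluted in RPMI-1640, added to equal volume of fungal suspension in round-bottom microplates; incubated 35 °C for 48–72 h; MIC in duplicate.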

[4] = system: Stenotrophomonas maltophilia; assay: Antibacterial activity against Stenotrophomonas maltophilia after 18 to 24 hrs by broth microdilution method; assay type: functional; in short: as §1
[5] = system: Mycobacterium tuberculosis; assay: Antimycobacterial activity against Mycobacterium tuberculosis H37Rv by twofold agar dilution method; assay type: functional; in short: as §2
Candida albicans = assay: Antifungal activity against Candida albicans after 48 hrs by NCCLS method; assay type: functional; in short: as §3
[6] = Cytotoxicity against human MT4 cells after 96 hrs by MTT assay; assay type: cell-based
In short: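 Exponentially growing MT-4 cells (CD4+ T-cells carrying integrated HTLV-1) seeded at 1 × 10⁵ cells/mL in RPMI-1640 with 10% FCS, penicillin and streptomycin; exposed to serial compound dilutions at 37 °C, humidified 5% CO₂; viability read by MTT after 96 h; CC50 derived.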

Structure (SMILES) | MIC [1] | MIC (Escherichia coli) | MIC (Enterococcus faecalis) | MIC (Klebsiella pneumoniae) | MIC (Enterobacter cloacae) | MIC (Pseudomonas aeruginosa) | MIC [2] | MIC (Staphylococcus aureus) | MIC (Acinetobacter baumannii) | MIC [3] | MIC (Candida tropicalis) | MIC [4] | MIC [5] | MIC (Candida albicans) | CC50 at 96 h [6]
CCOC(=O)c1cn(C)c2c(ccc3c2nnn3Cc2ccccc2)c1=O | > 64 µg/mL | > 64 µg/mL | > 64 µg/mL | > 64 µg/mL | > 64 µg/mL | > 64 µg/mL | > 128 µg/mL | > 64 µg/mL | > 64 µg/mL | > 128 µg/mL | > 64 µg/mL | > 64 µg/mL | 64 µg/mL (≈ 177 µM) | > 64 µg/mL | 
CCOC(=O)c1cn(CC)c2c(ccc3c2nnn3Cc2ccccc2)c1=O | > 64 µg/mL | > 64 µg/mL | > 64 µg/mL | > 64 µg/mL | > 64 µg/mL | > 64 µg/mL | > 128 µg/mL | > 64 µg/mL | > 64 µg/mL | > 128 µg/mL | > 64 µg/mL | > 64 µg/mL | 64 µg/mL (≈ 170 µM) | > 64 µg/mL | 
C=CCn1cc(C(=O)OCC)c(=O)c2ccc3c(nnn3Cc3ccccc3)c21 | > 64 µg/mL | > 64 µg/mL | > 64 µg/mL | > 64 µg/mL | > 64 µg/mL | > 64 µg/mL | > 128 µg/mL | > 64 µg/mL | > 64 µg/mL | > 128 µg/mL | > 64 µg/mL | > 64 µg/mL | 64 µg/mL (≈ 165 µM) | > 64 µg/mL | 
CCCCn1cc(C(=O)OCC)c(=O)c2ccc3c(nnn3Cc3ccccc3)c21 | > 64 µg/mL | > 64 µg/mL | > 64 µg/mL | > 64 µg/mL | > 64 µg/mL | > 64 µg/mL | 32 µg/mL (≈ 79.1 µM) | > 64 µg/mL | > 64 µg/mL | > 128 µg/mL | > 64 µg/mL | > 64 µg/mL | 64 µg/mL (≈ 158 µM) | > 64 µg/mL | 
CCOC(=O)c1cn(C(C)(C)C)c2c(ccc3c2nnn3C)c1=O | > 64 µg/mL | > 64 µg/mL | > 64 µg/mL | > 64 µg/mL | > 64 µg/mL | > 64 µg/mL | 4 µg/mL (≈ 12.2 µM) | > 64 µg/mL | > 64 µg/mL | 16 µg/mL (≈ 48.7 µM) | > 64 µg/mL | > 64 µg/mL | 32 µg/mL (≈ 97.5 µM) | > 64 µg/mL | 
C=C(C)Cn1cc(C(=O)OCC)c(=O)c2ccc3c(nnn3C)c21 | > 64 µg/mL | > 64 µg/mL | > 64 µg/mL | > 64 µg/mL | > 64 µg/mL | > 64 µg/mL | > 128 µg/mL | > 64 µg/mL | > 64 µg/mL | > 128 µg/mL | > 64 µg/mL | > 64 µg/mL | 64 µg/mL (≈ 196 µM) | > 64 µg/mL | 
CCOC(=O)c1cn(CC2CC2)c2c(ccc3c2nnn3C)c1=O | > 64 µg/mL | > 64 µg/mL | > 64 µg/mL | > 64 µg/mL | > 64 µg/mL | > 64 µg/mL | > 128 µg/mL | > 64 µg/mL | > 64 µg/mL | > 128 µg/mL | > 64 µg/mL | > 64 µg/mL | 64 µg/mL (≈ 196 µM) | > 64 µg/mL | 
CCOC(=O)c1cn(CC2CCC2)c2c(ccc3c2nnn3C)c1=O | > 64 µg/mL | > 64 µg/mL | > 64 µg/mL | > 64 µg/mL | > 64 µg/mL | > 64 µg/mL | > 128 µg/mL | > 64 µg/mL | > 64 µg/mL | > 128 µg/mL | > 64 µg/mL | > 64 µg/mL | 64 µg/mL (≈ 188 µM) | > 64 µg/mL | 
Cn1cc(C(=O)O)c(=O)c2ccc3c(nnn3Cc3ccccc3)c21 | > 64 µg/mL | > 64 µg/mL | > 64 µg/mL | > 64 µg/mL | > 64 µg/mL | > 64 µg/mL | 4 µg/mL (≈ 12 µM) | > 64 µg/mL | > 64 µg/mL | 32 µg/mL (≈ 95.7 µM) | > 64 µg/mL | > 64 µg/mL | 8 µg/mL (≈ 23.9 µM) | > 64 µg/mL | > 100 µg/mL
CCn1cc(C(=O)O)c(=O)c2ccc3c(nnn3Cc3ccccc3)c21 | > 64 µg/mL | > 64 µg/mL | > 64 µg/mL | > 64 µg/mL | > 64 µg/mL | > 64 µg/mL | 8 µg/mL (≈ 23 µM) | > 64 µg/mL | > 64 µg/mL | 64 µg/mL (≈ 184 µM) | > 64 µg/mL | > 64 µg/mL | 64 µg/mL (≈ 184 µM) | > 64 µg/mL | 
C=CCn1cc(C(=O)O)c(=O)c2ccc3c(nnn3Cc3ccccc3)c21 | > 64 µg/mL | > 64 µg/mL | > 64 µg/mL | > 64 µg/mL | > 64 µg/mL | > 64 µg/mL | 4 µg/mL (≈ 11.1 µM) | > 64 µg/mL | > 64 µg/mL | > 128 µg/mL | > 64 µg/mL | > 64 µg/mL | 64 µg/mL (≈ 178 µM) | > 64 µg/mL | 
CCCCn1cc(C(=O)O)c(=O)c2ccc3c(nnn3Cc3ccccc3)c21 | > 64 µg/mL | > 64 µg/mL | > 64 µg/mL | > 64 µg/mL | > 64 µg/mL | > 64 µg/mL | 64 µg/mL (≈ 170 µM) | > 64 µg/mL | > 64 µg/mL | > 128 µg/mL | > 64 µg/mL | > 64 µg/mL | 64 µg/mL (≈ 170 µM) | > 64 µg/mL | 
Cn1nnc2c3c(ccc21)c(=O)c(C(=O)O)cn3C(C)(C)C | > 64 µg/mL | > 64 µg/mL | > 64 µg/mL | > 64 µg/mL | > 64 µg/mL | > 64 µg/mL | 8 µg/mL (≈ 26.6 µM) | > 64 µg/mL | > 64 µg/mL | 32 µg/mL (≈ 107 µM) | > 64 µg/mL | > 64 µg/mL | 16 µg/mL (≈ 53.3 µM) | > 64 µg/mL | > 100 µg/mL
C=C(C)Cn1cc(C(=O)O)c(=O)c2ccc3c(nnn3C)c21 | > 64 µg/mL | > 64 µg/mL | > 64 µg/mL | > 64 µg/mL | > 64 µg/mL | > 64 µg/mL | 32 µg/mL (≈ 107 µM) | > 64 µg/mL | > 64 µg/mL | 64 µg/mL (≈ 215 µM) | > 64 µg/mL | > 64 µg/mL | 64 µg/mL (≈ 215 µM) | > 64 µg/mL | 
Cn1nnc2c3c(ccc21)c(=O)c(C(=O)O)cn3CC1CC1 | > 64 µg/mL | > 64 µg/mL | > 64 µg/mL | > 64 µg/mL | > 64 µg/mL | > 64 µg/mL | 16 µg/mL (≈ 53.6 µM) | > 64 µg/mL | > 64 µg/mL | 64 µg/mL (≈ 215 µM) | > 64 µg/mL | > 64 µg/mL | 32 µg/mL (≈ 107 µM) | > 64 µg/mL | 
Cn1nnc2c3c(ccc21)c(=O)c(C(=O)O)cn3CC1CCC1 | > 64 µg/mL | > 64 µg/mL | > 64 µg/mL | > 64 µg/mL | > 64 µg/mL | > 64 µg/mL | 16 µg/mL (≈ 51.2 µM) | > 64 µg/mL | > 64 µg/mL | 64 µg/mL (≈ 205 µM) | > 64 µg/mL | > 64 µg/mL | 32 µg/mL (≈ 102 µM) | > 64 µg/mL | 
Cn1cc(C(=O)O)c(=O)c2ccc3c(nnn3C)c21 | > 64 µg/mL | > 64 µg/mL | > 64 µg/mL | > 64 µg/mL | > 64 µg/mL | > 64 µg/mL | 0.5 µg/mL (≈ 1.94 µM) | > 64 µg/mL | > 64 µg/mL | 5 µg/mL (≈ 19.4 µM) | > 64 µg/mL | > 64 µg/mL | 0.5 µg/mL (≈ 1.94 µM) | > 64 µg/mL | > 100 µg/mL
O=C(O)c1cn(C2CC2)c2cc(N3CCNCC3)c(F)cc2c1=O [CIPROFLOXACIN] |  |  |  |  |  |  | 0.5 µg/mL (≈ 1.51 µM) |  |  | 0.125 µg/mL (≈ 0.377 µM) |  |  | 0.5 µg/mL (≈ 1.51 µM) |  | 
CC[C@@H](CO)NCCN[C@@H](CC)CO [ETHAMBUTOL] |  |  |  |  |  |  | 4 µg/mL (≈ 19.6 µM) |  |  | 0.5 µg/mL (≈ 2.45 µM) |  |  | 5 µg/mL (≈ 24.5 µM) |  | 
CO[C@H]1/C=C/O[C@@]2(C)Oc3c(C)c(O)c4c(O)c(c(/C=N/N5CCN(C)CC5)c(O)c4c3C2=O)NC(=O)/C(C)=C\C=C\[C@H](C)[C@H](O)[C@@H](C)[C@@H](O)[C@@H](C)[C@H](OC(C)=O)[C@@H]1C [RIFAMPIN] |  |  |  |  |  |  | ≤ 0.06 µg/mL |  |  | 8 µg/mL (≈ 9.72 µM) |  |  | < 0.5 µg/mL |  | 
CN[C@@H]1[C@H](O[C@H]2[C@H](O[C@H]3[C@H](O)[C@@H](O)[C@H](N=C(N)N)[C@@H](O)[C@@H]3N=C(N)N)O[C@@H](C)[C@]2(O)C=O)O[C@@H](CO)[C@H](O)[C@H]1O [STREPTOMYCIN] |  |  |  |  |  |  | 1 µg/mL (≈ 1.72 µM) |  |  |  |  |  | 1 µg/mL (≈ 1.72 µM) |  | 
